Screening results from PubChem BioAssay.
In the library only some 1.8% were active in any assay of this set; here they are far more common.
DAGLB inh: diacylglycerol lipase beta (human) inhibition; HEK293T DAGLB membrane lysate, EnzChek fluorogenic substrate; inhibition, % at 5.17 µM; 340,000 tested, 0.059% active; in the data active = inhibition above about 34%
Target sequence (Q8NCG7 whole entry, looked up): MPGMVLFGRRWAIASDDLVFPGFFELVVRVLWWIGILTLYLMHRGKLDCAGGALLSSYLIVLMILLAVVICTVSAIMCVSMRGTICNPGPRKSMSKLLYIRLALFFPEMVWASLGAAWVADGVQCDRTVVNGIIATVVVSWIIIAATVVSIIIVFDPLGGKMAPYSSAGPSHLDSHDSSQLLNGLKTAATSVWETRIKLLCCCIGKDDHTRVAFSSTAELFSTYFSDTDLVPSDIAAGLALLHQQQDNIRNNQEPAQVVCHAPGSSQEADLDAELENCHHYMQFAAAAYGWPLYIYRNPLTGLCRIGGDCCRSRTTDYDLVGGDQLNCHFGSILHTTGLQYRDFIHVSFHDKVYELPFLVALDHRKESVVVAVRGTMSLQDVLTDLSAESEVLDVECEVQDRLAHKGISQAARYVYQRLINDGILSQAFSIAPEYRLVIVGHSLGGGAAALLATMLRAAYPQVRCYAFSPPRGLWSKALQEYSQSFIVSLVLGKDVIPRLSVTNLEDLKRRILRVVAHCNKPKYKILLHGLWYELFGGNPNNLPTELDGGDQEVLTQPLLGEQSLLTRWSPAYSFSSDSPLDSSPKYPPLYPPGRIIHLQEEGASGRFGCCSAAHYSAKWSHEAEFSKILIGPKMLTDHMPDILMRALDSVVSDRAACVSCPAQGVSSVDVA
hiPSC survival: enhancers of human iPSC single-cell survival; hiPSC single-cell survival, ATPlite luminescence; 100% = ROCK inhibitor wells, 0% = DMSO; survival enhancement, % at 20 µM; 360,000 tested, 0.044% active; AID 602274; in the data active = survival enhancement above about 18%;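 note: cells exposed to compounds for 16 hours before the ATP read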
Ecoli rRNA inh: inhibitors of bacterial rRNA selective over humanized ribosomes. GFP signal change (wild-type ribosome), % (concentration not given with the values). AID 720706. E. coli WT GFP vs humanized-ribosome RFP mutants, fluorescence, 24 h; active compounds read low; DMSO median 0, no signal -100. 350,000 tested, 1.6% active;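 active = significant combined selectivity score with lowered wild-type GFP, culture density cut under 30%, mutant RFP and density less affected; inactive = any of these conditions unmet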
Cneo AK release: Cryptococcus neoformans lysis via adenylate kinase release; C. neoformans lysis, adenylate kinase release luminescence, 4 h; normalised: neutral wells 0, clomiphene wells 100; lysis activity, % at 15 µM; 360,000 tested, 0.2% active; AID 651654;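 active = mean lysis activity across replicates of at least 80%, whatever share of replicates individually reach that level; inactive = mean lysis activity below 80%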
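Schedule: static 4 h at 37 °C with compound, 1 h detection; system: C. neoformans cells; benchmarks: Clomiphene as positive control; buffer or medium: fresh YPD medium; measure: luminescence rise reflecting yeast cell lysis; measured by: luminescent adenylate kinase detection reagent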
MT1-MMP act inh: MT1-MMP (human) activation inhibition; P50281; HT1080 RFP-PRO-GFP cells, GFP/RFP ratio fluorescence, overnight; percent of plate control window, DMSO zero; GFP/RFP ratio change, % at 20 µM; 360,000 tested, 0.061% active; AID 651647;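 active = GFP/RFP ratio change of at least 30% with cell ATP level not reduced by more than half and red fluorescence within 50% of control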
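Test system: HT1080 RFP-PRO-GFP cells; Benchmarks: DMSO and RFP-L50D-GFP cell wells; Timing: cells overnight before dosing, compound overnight, 37 °C, 5% CO2; Compound: one 20 µM compound dose with 1% DMSO; Read-out: GFP/RFP fluorescence ratio.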
SKN-1 inh: C. elegans SKN-1 inhibition | C. elegans VP596 Pgst-4::GFP/RFP ratio, acrylamide-induced, 24 h | inhibition, % at 21.8 µM | 360,000 tested, 0.49% active | AID 624304;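 active = interference check ratio from 0.5 to 1.5 plus GFP to RFP signal ratio inhibition reaching or exceeding a fixed threshold, cut at about 30% in these data, passing the limit was not always enough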
HepG2 cytotox: kills or reduces viability of HepG2 cells; shares compounds with Ecoli rRNA inh; activity change, negative = cytotoxicity, unspecified at 26 µM; 30 tested, under 10 active; ATP luminescence, 72 h; AID 743480;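 active = compounds whose fitted half-maximal signal-loss concentration is at most twice their highest valid dose; inconclusive = flat curve with 30 to 70% signal loss, or poor fit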
AID977621: growth inhibition of wild-type GFP E. coli, dose response, H69 mutant RFP, cherry-pick | shares compounds with Ecoli rRNA inh | E. coli wild-type GFP strain growth, fluorescence, 24 h | activity change, negative = inhibition at 50 µM | 1,900 tested, under 10 active | AID 977621;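 active = Wild-type ribosome reporter drop at least double the humanized mutant ribosome reporter drop, growth loss under a set limit; inconclusive = no clear call, values can overlap the other calls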;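 note: wild-type GFP and H69 mutant RFP strains grown together 50/50 in each well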
AID977628: growth of wild-type and h24-humanized E. coli strains – h24 mutant RFP vs wild-type GFP, cherry-pick, dose response | 1,900 tested, under 10 active | E. coli WT GFP strain growth, fluorescence, 24 h | activity change, negative = inhibition at 50 µM | shares compounds with Ecoli rRNA inh;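 active = compound lowering the normal-ribosome reporter at least twice as much as the humanized-ribosome reporter, growth loss under a set limit; inconclusive = no clear call, values can overlap the other calls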;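 note: wild-type GFP and h24 humanized RFP strains co-cultured 1 to 1 per well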
A number is an active result; n = inactive; u = inconclusive; x = no result shown.

SMILES	DAGLB inh	hiPSC survival	Ecoli rRNA inh	Cneo AK release	MT1-MMP act inh	SKN-1 inh	AID977621	AID977628	others
O=C(NCc1ccco1)c1ccc2ccccc2n1	n	n	-14	x	n	n	n	u
CCOc1ccccc1NC(=O)c1ccc2ccccc2c1	n	n	-25	n	n	n	x	u	HepG2 cytotox=n
CC1=CC(C)(C)N(C(=O)CSc2nnc(C)s2)c2ccc(C)cc21	n	n	-17.0	n	n	n	n	u
Cc1cc(Br)c2nc(-c3ccc(Cl)cc3)c(Cc3cccc(Cl)c3)n2c1	x	x	-19	x	x	x	u	u
Cc1cc(C(=O)COC(=O)c2ccc(O)cc2)c(C)n1CC(F)(F)F	n	n	-20	n	n	n	n	n
Cc1nc2ncnn2c(N2CCC(C(=O)NC3CCCC3)CC2)c1Cc1ccccc1	n	n	-19	n	n	n	n	n
CCc1ccc2[nH]c(C(=O)Nc3ccc4c(c3)OCO4)cc2c1	n	n	-26	x	n	n	n	u
CC1(C(=O)NS(=O)(=O)c2cccs2)CCN1C(=O)C1(c2ccc(Cl)cc2)CCC1 (stereo not drawn)	x	n	-33	n	n	n	n	x
CC(=O)Nc1ccc(NC(=O)c2cc(-c3cc(F)ccc3OCC3CCCO3)n[nH]2)cc1 (stereo not drawn)	x	n	n	n	n	n	x	x
Cc1ccc2c(CC(=O)N3CCN(S(=O)(=O)c4cccs4)CC3)coc2c1	n	n	x	n	n	n	x	x
C[C@@H]1CN([C@@H](C)CO)C(=O)c2cccc(NC(=O)Nc3ccc(F)cc3)c2O[C@@H]1CN(C)CC1CC1	x	x	n	n	x	x	x	x
COc1ccc(NC(=O)N(C)C[C@@H]2OCCCC[C@H](C)Oc3ccc(NC(=O)NC(C)C)cc3C(=O)N([C@@H](C)CO)C[C@@H]2C)cc1	x	x	n	n	x	x	x	x
Cc1cccc(-c2ccc([C@@H]3[C@@H](CO)N4C(=O)CN(C(=O)c5cnccn5)C[C@@H]34)cc2)c1	x	x	n	x	x	x	x	x
Cc1ccc([N+](=O)[O-])c(OCCn2cnc3ccccc32)c1	n	n	-20	x	n	n	n	n
C[C@@H]1CN([C@H](C)CO)C(=O)c2cc(NC(=O)CCC(F)(F)F)ccc2O[C@@H](C)CCCCO[C@H]1CN(C)S(=O)(=O)c1cccs1	x	x	n	n	x	x	x	x
CO[C@@H]1CN(C)C(=O)c2ccc(NC(=O)C3CCOCC3)cc2OC[C@H](C)N(Cc2nccs2)C[C@@H]1C	x	x	n	n	x	x	x	x
COc1ccc(-n2ccnc2SCC(=O)NCc2ccccc2)c(OC)c1	n	n	-25	n	n	n	n	x
CCCn1c(NCc2ccc3c(c2)OCO3)nc2ccccc21	n	n	-22	n	n	n	x	u
Cc1ccc(C(=O)Nc2ccc(C)c(S(=O)(=O)Nc3ccccc3Cl)c2)s1	n	n	-32	n	n	n	n	u
CCOC(=O)c1csc(NC(=O)CC2CCCC2)n1	n	n	-20	x	n	n	n	x
Cn1c(Cl)nc2ccccc21	n	n	x	n	n	n	x	x
CCC(=O)Nc1ccc2c(c1)C(=O)N(C)[C@H]1CC[C@H](CC(=O)Nc3cccc(OC)c3)O[C@@H]1CO2	x	x	n	n	x	x	x	x
Cc1nc2ccccc2cc1C(=O)NCc1ccco1	n	n	x	n	n	n	x	x
O=C(Nc1ccc2c(c1)OCCO2)C1C(c2ccccc2)=Nc2ccccc2N1C(=O)c1cccnc1 (stereo not drawn)	x	x	-8.2	x	n	n	n	u
Cc1ccc(C(=O)NCc2ccccc2)c(F)c1F	n	n	-18	x	n	n	n	n
SMILES	DAGLB inh	hiPSC survival	Ecoli rRNA inh	Cneo AK release	MT1-MMP act inh	SKN-1 inh	AID977621	AID977628	others
CC(=O)Nc1cccc(NC(=O)CCN2C(=O)c3ccccc3S2(=O)=O)c1	n	n	-14.5	n	n	n	u	n
COc1cccc(S(=O)(=O)N2CCCCN3[C@H](C2)[C@@H](c2ccc(C#CC(C)C)cc2)[C@@H]3CO)c1	x	x	n	n	x	x	n	n
Cc1c(C(=O)N2CCN(c3ccccc3F)CC2)oc2c1C(=O)CC(C)(C)C2	n	n	n	n	n	n	x	x
Cn1nnnc1Sc1ncnc2scc(-c3ccc(C(F)(F)F)cc3)c12	n	n	n	n	n	n	x	x
O=C(Nc1ccccc1)N1CCCCN2[C@@H](CO)[C@H](c3ccc(Br)cc3)[C@@H]2C1	x	x	-23	n	x	x	x	u
CCCN1C(=O)/C(=C/c2c(NCCCOCC)nc3c(C)cccn3c2=O)SC1=S	n	n	x	n	n	n	x	x
COc1ccc(NC(=O)c2ccc(COc3ccccc3Br)o2)c(OC)c1	x	n	-16	n	n	n	n	n
COc1cccc(C(=O)Nc2cccc(-c3nc4ncccc4o3)c2C)c1	n	n	x	n	n	n	x	x
Fc1ccc(CSc2nnc(-c3ccco3)o2)cc1	n	n	-17	x	n	71	u	n
COc1cccc(Cn2cccc(NC(=O)Nc3cccc(C#N)c3)c2=O)c1	x	x	n	x	x	x	x	x
O=C(OCC(=O)N1CCOCC1)c1cccc(S(=O)(=O)N2CCCc3ccccc32)c1	n	n	-18	x	n	n	n	u
